Assay results taken from ChEMBL document CHEMBL4007421, “Discovery and Preclinical Characterization of 3-((4-(4-Chlorophenyl)-7-fluoroquinoline-3-yl)sulfonyl)benzonitrile, a Novel Non-acetylenic Metabotropic Glutamate Receptor 5 (mGluR5) Negative Allosteric Modulator for Psychiatric Indications” (J Med Chem, 2017).
The source made the active and inactive calls. The rule behind the calls is not given here.

What was measured:
[1] = target: T1, Metabotropic glutamate receptor 5 (Rattus norvegicus, UniProt P31424); test: Displacement of [3H]M-MPEP from mGluR5 in Sprague-Dawley rat cerebrocortical membranes after 60 mins
Liver = test: Intrinsic clearance in human liver microsomes at 2.5 uM assessed per gram of liver; assay type: ADME, microsome
[2] = target: T2, Metabotropic glutamate receptor 5 (Homo sapiens, UniProt P41594); test: Negative allosteric modulation of human mGluR5a expressed in CHO cells assessed as reduction in DHPG-induced cytosolic Ca2+ influx after 10 to 20 mins by fluo-4/AM-dye based fluorometric analysis; assay type: functional, cell-based
Rattus norvegicus [3] = test: Anxiolytic activity in po dosed Wistar rat assessed as increase in water drinking time during punished period administered as suspension by Vogel punished drinking conflict test; assay type: functional; conditions: read-out: MED
Outline: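 Vogel punished-drinking test in rats, single i.p. or p.o. dose as suspension in 5% Tween 80; plasma sampled ~45 min after i.p. or ~75 min after p.o. dosing.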

[4] = target: T1, Metabotropic glutamate receptor 5; test: Negative allosteric modulation of mGluR5 in E17 Sprague-Dawley rat primary neuronal cultures assessed as reduction of DHPG-induced cytosolic Ca2+ influx after 10 to 20 mins by fluo-4/AM-dye based fluorometric analysis; assay type: functional
MDR1 [5] = test: Apparent inward permeability in MDCK2-MDR1 cells; assay type: ADME, cell-based, Canis lupus familiaris; conditions: dog, MDCK-MDR1
MDR1 [6] = test: Ratio of apparent outward permeability to apparent inward permeability in MDCK2-MDR1 cells; assay type: ADME, cell-based, Canis lupus familiaris; conditions: dog, MDCK-MDR1
Outline: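 MDCKII-MDR1 cell monolayers used as an in vitro surrogate of brain penetration. Transport was measured in both the inward and outward directions, and an apparent permeability (Papp) was calculated for each. The directional ratio (PDR) is Papp outward divided by Papp inward.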

[7] = Plasma protein binding in rat; assay type: ADME, cell-free; conditions: read-out: PPB (converted)
Cytochrome P450 2C9 = Cytochrome P450 2C9 (Homo sapiens, UniProt P11712); test: Inhibition of CYP2C9 in human liver microsomes; assay type: ADME
Cytochrome P450 3A4 = Cytochrome P450 3A4 (Homo sapiens, UniProt P08684); test: Inhibition of CYP3A4 in human liver microsomes; assay type: ADME
Rattus norvegicus [8] = test: Anxiolytic activity in Wistar rat assessed as increase in water drinking time during punished period at 10 mg/kg, po qd measured after first dosing by Vogel punished drinking conflict test; assay type: functional, organism-based
Outline: (§1)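 Vogel punished-drinking test in rats after 24 h water deprivation, with 60 s unpunished drinking; oral 10 mg/kg given once daily for 19 days, vehicle group dosed only on Day 19 as first-dose control; plasma sampled right after test; n=10 per group; ANOVA with Duncan post-hoc.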

Rattus norvegicus [9] = test: Anxiolytic activity in Wistar rat assessed as increase in water drinking time during punished period at 10 mg/kg, po qd for 19 days by Vogel punished drinking conflict test; assay type: functional, organism-based; outline: as §1
[10] = (§2) Toxicity in po dosed Harlan-Wistar rat assessed as decrease in spontaneous locomotor activity photocell-based activity monitor test; assay type: organism-based; conditions: Harlan-Wistar, in vivo
Outline: (§3)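 Male Wistar rats were given 0, 10, 30 or 50 mg/kg p.o. Spontaneous locomotor activity (ambulatory movement) was recorded in a photocell-based activity monitor.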

Rattus norvegicus [11] = test: as §2; assay type: organism-based; conditions: in vivo; outline: as §3
[12] = Volume of distribution in male Crl:CD(SD) rat at 0.5 mg/kg, iv; assay type: ADME, organism-based; conditions: in vivo
Outline: (§4)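 Single-dose PK: i.v. and oral dosing in Crl:CD(SD) rats and beagle dogs, plus a pilot oral nasogastric study in Cynomolgus monkeys using a Type IV lipid formulation. Rat i.v. vehicle was 80% cosolvent. Monkeys were fasted from 2 h before until 2 h after dosing, n=3 per sex. Rats also received [14C]-labelled compound orally at 50 mg/kg, with total radioactivity followed. Parameters are means; monkey values are medians.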

[13] = Volume of distribution in male beagle dog at 0.5 mg/kg, iv administered as infusion; assay type: ADME, organism-based, Canis lupus familiaris; conditions: in vivo; outline: as §4
[14] = Terminal elimination half life in male Crl:CD(SD) rat at 0.5 mg/kg, iv; assay type: ADME, organism-based; conditions: in vivo, read-out: beta t1/2 (converted); outline: as §4
[15] = Terminal elimination half life in female Crl:CD(SD) rat at 0.5 mg/kg, iv; assay type: ADME, organism-based; conditions: in vivo, read-out: beta t1/2 (converted); outline: as §4
[16] = Terminal elimination half life in male Crl:CD(SD) rat at 4.5 mg/kg, po; assay type: ADME, organism-based; conditions: in vivo, read-out: beta t1/2 (converted); outline: as §4
[17] = Terminal elimination half life in male beagle dog at 0.5 mg/kg, iv administered as infusion; assay type: ADME, organism-based, Canis lupus familiaris; conditions: in vivo, read-out: beta t1/2 (converted); outline: as §4
[18] = Terminal elimination half life in fasted female beagle dog at 1 mg/kg, po; assay type: ADME, organism-based, Canis lupus familiaris; conditions: in vivo, read-out: beta t1/2 (converted); outline: as §4
[19] = Terminal elimination half life in fasted female cynomolgus monkey at 9 mg/kg, po administered as single dose; assay type: ADME, organism-based, Macaca fascicularis; conditions: in vivo, read-out: beta t1/2 (converted); outline: as §4
[20] = Tmax in female Crl:CD(SD) rat at 4.5 mg/kg, po; assay type: ADME, organism-based; conditions: in vivo; outline: as §4
[21] = Tmax in female beagle dog at 0.5 mg/kg, iv administered as infusion; assay type: ADME, organism-based, Canis lupus familiaris; conditions: in vivo; outline: as §4
[22] = Tmax in fasted male beagle dog at 1 mg/kg, po; assay type: ADME, organism-based, Canis lupus familiaris; conditions: in vivo; outline: as §4
[23] = Tmax in fasted female cynomolgus monkey at 9 mg/kg, po administered as single dose; assay type: ADME, organism-based, Macaca fascicularis; conditions: in vivo; outline: as §4
[24] = Cmax in female Crl:CD(SD) rat at 4.5 mg/kg, po; assay type: ADME, organism-based; design: dose 4.5 mg/kg, route oral; conditions: in vivo
[25] = Cmax in male beagle dog at 0.5 mg/kg, iv administered as infusion; assay type: ADME, organism-based, Canis lupus familiaris; design: dose 0.5 mg/kg, route intravenous; conditions: in vivo
[26] = Cmax in female beagle dog at 0.5 mg/kg, iv administered as infusion; assay type: ADME, organism-based, Canis lupus familiaris; design: dose 0.5 mg/kg, route intravenous; conditions: in vivo
[27] = Cmax in fasted male beagle dog at 1 mg/kg, po; assay type: ADME, organism-based, Canis lupus familiaris; design: dose 1 mg/kg, route oral; conditions: in vivo
[28] = Cmax in fasted female beagle dog at 1 mg/kg, po; assay type: ADME, organism-based, Canis lupus familiaris; design: dose 1 mg/kg, route oral; conditions: in vivo
[29] = Cmax in fasted male cynomolgus monkey at 9 mg/kg, po administered as single dose; assay type: ADME, organism-based, Macaca fascicularis; design: dose 9 mg/kg, route oral; conditions: in vivo
[30] = AUC in male Crl:CD(SD) rat at 0.5 mg/kg, iv; assay type: ADME, organism-based; conditions: in vivo
[31] = AUC in female Crl:CD(SD) rat at 0.5 mg/kg, iv; assay type: ADME, organism-based; conditions: in vivo
[32] = AUC in male Crl:CD(SD) rat at 4.5 mg/kg, po; assay type: ADME, organism-based; conditions: in vivo
[33] = AUC in female Crl:CD(SD) rat at 4.5 mg/kg, po; assay type: ADME, organism-based; conditions: in vivo
[34] = AUC in male beagle dog at 0.5 mg/kg, iv administered as infusion; assay type: ADME, organism-based, Canis lupus familiaris; conditions: in vivo
[35] = AUC in female beagle dog at 0.5 mg/kg, iv administered as infusion; assay type: ADME, organism-based, Canis lupus familiaris; conditions: in vivo
[36] = AUC in fasted female beagle dog at 1 mg/kg, po; assay type: ADME, organism-based, Canis lupus familiaris; conditions: in vivo
[37] = target: Metabotropic glutamate receptor 1 (Rattus norvegicus) (UniProt P23385); test: Negative allosteric modulation of mGluR1 in newborn Sprague-Dawley rat cerebelli assessed as reduction of DHPG-induced cytosolic Ca2+ influx after 10 to 20 mins by fluo-4/AM-dye based fluorometric analysis; assay type: functional
Rattus norvegicus [38] = test: Toxicity in po dosed Harlan-Wistar rat assessed as effect on ambulatory movement at 10 to 30 mg/kg, po by photocell-based activity monitor test; assay type: organism-based; conditions: in vivo; outline: as §3
[39] = Plasma concentration in po dosed Wistar rat dosed 1 hr prior to first daily trial by Morris water maze test; assay type: ADME, organism-based
[40] = target: T2, Metabotropic glutamate receptor 5; test: Displacement of [3H]M-MPEP from mGluR5 in male human post mortem parietal cortical tissue after 30 mins by scintillation counting method

T1 sequence (P31424 whole entry): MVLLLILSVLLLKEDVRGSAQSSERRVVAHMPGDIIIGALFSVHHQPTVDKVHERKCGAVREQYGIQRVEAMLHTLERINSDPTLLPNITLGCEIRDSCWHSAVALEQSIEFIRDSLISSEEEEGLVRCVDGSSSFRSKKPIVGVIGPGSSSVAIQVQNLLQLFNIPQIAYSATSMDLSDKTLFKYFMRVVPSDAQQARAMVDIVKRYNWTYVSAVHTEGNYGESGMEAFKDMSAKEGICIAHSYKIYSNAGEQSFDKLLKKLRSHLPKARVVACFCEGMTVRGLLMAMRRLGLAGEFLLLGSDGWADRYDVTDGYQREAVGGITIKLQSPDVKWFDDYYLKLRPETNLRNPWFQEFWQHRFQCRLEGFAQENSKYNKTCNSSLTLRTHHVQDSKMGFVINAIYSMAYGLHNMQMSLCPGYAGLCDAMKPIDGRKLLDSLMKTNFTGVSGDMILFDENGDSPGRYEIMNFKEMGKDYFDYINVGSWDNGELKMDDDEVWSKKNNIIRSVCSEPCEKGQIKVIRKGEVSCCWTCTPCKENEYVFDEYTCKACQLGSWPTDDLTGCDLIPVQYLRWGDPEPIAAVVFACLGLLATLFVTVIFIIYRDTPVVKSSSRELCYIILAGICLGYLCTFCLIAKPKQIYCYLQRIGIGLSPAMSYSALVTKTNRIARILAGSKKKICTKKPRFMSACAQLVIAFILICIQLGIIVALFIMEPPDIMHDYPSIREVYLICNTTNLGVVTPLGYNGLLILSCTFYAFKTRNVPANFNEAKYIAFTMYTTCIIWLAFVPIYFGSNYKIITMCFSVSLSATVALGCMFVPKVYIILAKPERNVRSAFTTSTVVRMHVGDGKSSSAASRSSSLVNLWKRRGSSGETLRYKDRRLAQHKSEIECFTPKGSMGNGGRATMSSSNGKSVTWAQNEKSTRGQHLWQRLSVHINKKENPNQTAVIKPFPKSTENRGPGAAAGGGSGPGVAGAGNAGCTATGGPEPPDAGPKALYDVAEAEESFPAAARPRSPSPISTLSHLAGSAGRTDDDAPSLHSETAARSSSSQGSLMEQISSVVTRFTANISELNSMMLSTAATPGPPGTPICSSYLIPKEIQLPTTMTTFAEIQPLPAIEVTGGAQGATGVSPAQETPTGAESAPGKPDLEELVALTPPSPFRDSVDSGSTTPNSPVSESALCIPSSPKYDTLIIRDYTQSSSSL
T2 sequence (P41594 whole entry): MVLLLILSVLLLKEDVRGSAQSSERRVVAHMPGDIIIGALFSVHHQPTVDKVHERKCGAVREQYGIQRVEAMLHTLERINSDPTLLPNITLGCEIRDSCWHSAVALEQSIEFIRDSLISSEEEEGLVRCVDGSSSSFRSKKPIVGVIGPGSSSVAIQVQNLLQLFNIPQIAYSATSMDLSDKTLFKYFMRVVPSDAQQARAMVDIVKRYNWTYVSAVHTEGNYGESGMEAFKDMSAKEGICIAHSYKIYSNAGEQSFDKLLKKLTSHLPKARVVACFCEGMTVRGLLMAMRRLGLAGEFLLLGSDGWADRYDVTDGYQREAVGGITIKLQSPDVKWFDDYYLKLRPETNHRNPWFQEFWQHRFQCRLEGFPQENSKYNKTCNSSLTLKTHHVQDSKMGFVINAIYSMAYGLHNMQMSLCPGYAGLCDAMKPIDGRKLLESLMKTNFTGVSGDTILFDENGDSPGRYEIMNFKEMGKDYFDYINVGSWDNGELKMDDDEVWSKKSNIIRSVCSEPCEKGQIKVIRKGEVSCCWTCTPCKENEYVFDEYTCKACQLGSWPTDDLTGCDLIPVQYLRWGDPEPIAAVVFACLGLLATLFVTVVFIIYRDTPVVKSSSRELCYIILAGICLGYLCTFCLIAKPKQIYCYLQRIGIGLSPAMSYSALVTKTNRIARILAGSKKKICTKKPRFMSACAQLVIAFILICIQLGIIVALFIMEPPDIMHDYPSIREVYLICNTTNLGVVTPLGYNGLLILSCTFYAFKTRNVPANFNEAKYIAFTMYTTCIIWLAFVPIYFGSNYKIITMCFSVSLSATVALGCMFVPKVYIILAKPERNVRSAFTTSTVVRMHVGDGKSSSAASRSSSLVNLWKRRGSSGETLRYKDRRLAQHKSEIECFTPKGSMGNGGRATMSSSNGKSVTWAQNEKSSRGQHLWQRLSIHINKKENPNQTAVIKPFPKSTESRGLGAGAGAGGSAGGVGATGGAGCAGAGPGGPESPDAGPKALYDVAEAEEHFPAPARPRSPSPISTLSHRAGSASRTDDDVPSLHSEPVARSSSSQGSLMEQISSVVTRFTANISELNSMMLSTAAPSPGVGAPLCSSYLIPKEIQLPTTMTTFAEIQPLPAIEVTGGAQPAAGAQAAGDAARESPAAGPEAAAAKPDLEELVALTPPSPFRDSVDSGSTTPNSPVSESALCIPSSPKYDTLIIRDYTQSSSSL
Sequence of Cytochrome P450 2C9 (P11712 whole entry): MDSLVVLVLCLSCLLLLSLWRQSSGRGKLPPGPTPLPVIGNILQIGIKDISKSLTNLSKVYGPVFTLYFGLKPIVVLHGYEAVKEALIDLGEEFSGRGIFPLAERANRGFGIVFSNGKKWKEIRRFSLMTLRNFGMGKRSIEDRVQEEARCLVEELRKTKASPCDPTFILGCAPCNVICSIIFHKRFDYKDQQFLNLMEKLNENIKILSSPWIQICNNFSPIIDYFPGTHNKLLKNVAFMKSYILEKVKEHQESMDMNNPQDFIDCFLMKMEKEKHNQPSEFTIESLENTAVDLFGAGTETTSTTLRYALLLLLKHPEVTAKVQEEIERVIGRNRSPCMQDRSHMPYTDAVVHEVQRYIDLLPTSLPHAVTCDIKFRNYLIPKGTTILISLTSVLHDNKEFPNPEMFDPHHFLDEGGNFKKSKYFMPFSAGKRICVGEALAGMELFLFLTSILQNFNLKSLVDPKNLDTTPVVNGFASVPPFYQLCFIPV
Sequence of Metabotropic glutamate receptor 1 (Rattus norvegicus) (P23385 19-1199 limits assumed): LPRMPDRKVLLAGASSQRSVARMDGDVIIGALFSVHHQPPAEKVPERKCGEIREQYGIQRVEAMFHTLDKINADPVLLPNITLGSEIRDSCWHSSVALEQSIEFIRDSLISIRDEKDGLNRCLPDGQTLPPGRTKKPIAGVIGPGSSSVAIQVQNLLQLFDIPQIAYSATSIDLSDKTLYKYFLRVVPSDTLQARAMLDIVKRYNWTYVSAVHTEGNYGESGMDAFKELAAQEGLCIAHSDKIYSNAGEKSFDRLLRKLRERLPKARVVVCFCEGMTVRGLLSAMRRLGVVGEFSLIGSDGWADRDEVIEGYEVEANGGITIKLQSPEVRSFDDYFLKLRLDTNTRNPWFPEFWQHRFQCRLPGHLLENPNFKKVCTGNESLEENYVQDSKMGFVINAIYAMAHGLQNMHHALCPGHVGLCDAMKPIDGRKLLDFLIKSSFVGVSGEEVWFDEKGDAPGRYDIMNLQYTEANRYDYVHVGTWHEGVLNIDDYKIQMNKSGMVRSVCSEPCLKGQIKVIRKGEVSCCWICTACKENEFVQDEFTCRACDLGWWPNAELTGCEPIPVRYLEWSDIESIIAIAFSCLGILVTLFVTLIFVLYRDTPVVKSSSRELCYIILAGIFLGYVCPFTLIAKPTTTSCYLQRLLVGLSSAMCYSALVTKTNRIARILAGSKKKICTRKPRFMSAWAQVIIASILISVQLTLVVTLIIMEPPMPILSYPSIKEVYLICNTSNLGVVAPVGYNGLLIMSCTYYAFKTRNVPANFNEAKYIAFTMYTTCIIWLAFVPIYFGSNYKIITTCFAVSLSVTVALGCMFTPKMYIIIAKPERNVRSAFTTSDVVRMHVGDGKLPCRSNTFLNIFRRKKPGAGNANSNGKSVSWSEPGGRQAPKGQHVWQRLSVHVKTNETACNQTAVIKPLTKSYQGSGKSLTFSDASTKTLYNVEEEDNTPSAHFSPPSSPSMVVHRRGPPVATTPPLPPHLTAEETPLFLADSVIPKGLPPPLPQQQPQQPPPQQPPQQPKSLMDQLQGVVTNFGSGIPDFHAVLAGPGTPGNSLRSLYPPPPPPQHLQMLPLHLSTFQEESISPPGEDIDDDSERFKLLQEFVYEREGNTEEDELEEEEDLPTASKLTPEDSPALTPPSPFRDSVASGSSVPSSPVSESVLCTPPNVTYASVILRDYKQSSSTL
Sequence of Cytochrome P450 3A4 (P08684 whole entry): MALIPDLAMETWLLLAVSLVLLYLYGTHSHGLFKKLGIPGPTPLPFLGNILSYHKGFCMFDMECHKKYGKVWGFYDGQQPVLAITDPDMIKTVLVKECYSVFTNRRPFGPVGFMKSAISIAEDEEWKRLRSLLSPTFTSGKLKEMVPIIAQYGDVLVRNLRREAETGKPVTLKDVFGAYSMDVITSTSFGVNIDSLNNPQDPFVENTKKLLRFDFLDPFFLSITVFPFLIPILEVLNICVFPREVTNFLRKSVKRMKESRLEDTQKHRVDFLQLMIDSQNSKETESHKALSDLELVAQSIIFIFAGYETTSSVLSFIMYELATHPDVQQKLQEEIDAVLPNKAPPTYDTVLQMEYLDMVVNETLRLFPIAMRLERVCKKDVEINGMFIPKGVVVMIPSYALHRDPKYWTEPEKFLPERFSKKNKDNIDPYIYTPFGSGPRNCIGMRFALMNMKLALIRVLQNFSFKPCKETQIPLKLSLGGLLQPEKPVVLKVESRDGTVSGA

SMILES: N#Cc1cccc(S(=O)(=O)c2cnc3cc(F)ccc3c2-c2ccc(Cl)cc2)c1
- Ki [1]: 55.3 nM
- CLint (Liver): 0.31 mL/min/g
- IC50 [2]: 13 nM
- minimal effective dose (Rattus norvegicus [3]): 0.5 mg/kg
- IC50 [4]: 19 nM
- Papp (MDR1 [5]): 11.5 ×10⁻⁶ cm/s
- efflux ratio (MDR1 [6]): 0.74
- fraction unbound [7]: 0.0027
- IC50 (Cytochrome P450 2C9): > 10000 nM
- IC50 (Cytochrome P450 3A4): > 10000 nM
- Activity (Rattus norvegicus [8]): Active
- Activity (Rattus norvegicus [9]): Active
- NOAEL [10]: 30 mg/kg
- Activity (Rattus norvegicus [11]): Dose-dependent effect
- ED50 (Rattus norvegicus [11]): 50 mg/kg
- Vd [12]: 12.4 L/kg
- Vd [13]: 8.6 L/kg
- half-life [14]: 5.13 h
- half-life [15]: 7.79 h
- half-life [16]: 7.06 h
- half-life [17]: 12.2 h
- half-life [18]: 10.7 h
- half-life [19]: 2.1 h
- Tmax [20]: 0.75 h
- Tmax [21]: 0.5 h
- Tmax [22]: 0.75 h
- Tmax [23]: 1.3 h
- Cmax [24]: 650 nM
- Cmax [25]: 1540 nM
- Cmax [26]: 1140 nM
- Cmax [27]: 492 nM
- Cmax [28]: 551 nM
- Cmax [29]: 57 nM
- AUC [30]: 0.707 µM·h
- AUC [31]: 1.38 µM·h
- AUC [32]: 2.19 µM·h
- AUC [33]: 7.3 µM·h
- AUC [34]: 3.07 µM·h
- AUC [35]: 2.22 µM·h
- AUC [36]: 1.68 µM·h
- Activity [37]: Active
- Activity (Rattus norvegicus [38]): Non-Toxic
- concentration at 1 h [39]: 986 nM
- Ki [40]: 10.8 nM
